# Screening data deposited in PubChem BioAssay by several laboratories.
# GRK2 aptamer HTS = compounds blocking aptamer binding on GRK2 – biochemical, human GRK2, bead flow cytometry, HTS, primary screen | Beta-adrenergic receptor kinase 1 (Homo sapiens), P25098 | FAM-aptamer displacement from GRK2 | inhibition of aptamer binding, % at 10 µM | 330,000 compounds, 0.59% hits;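 active means inhibition of aptamer binding above 40%, roughly 3 SD of noise, on plates passing a quality check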;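 further: median bead fluorescence of bound FAM aptamer so fluorescent compounds give negative values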
# ABHD5-PLIN5 inh = ABHD5-PLIN5 interaction inhibitors, primary screen, cell lysate, split luciferase complementation, luminescence; Perilipin-5 (Homo sapiens) + 1-acylglycerol-3-phosphate O-acyltransferase ABHD5 (Homo …; Split G. princeps luciferase complementation, 4 h; inhibition, % at 4 µM; 360,000 compounds, 0.78% hits; AID 602281, 2012;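 active means inhibition above the mean inhibition across every tested compound plus 3 SD, cut at about 22% in these data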;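 further: 0% = DMSO only wells and the 100% control is not disclosed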
# SENP1 FRET inh = human SENP1 catalytic domain inhibitors, primary screen, biochemical, FRET, uHTS. inhibition, % at 10 µM. recombinant SENP1 catalytic domain, CyPet-SUMO1-YPet FRET cleavage. Sentrin-specific protease 1 (Homo sapiens), Q9P0U3. 360,000 compounds, 0.21% hits;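 active means inhibition at least 30% at 10 µM, raw YFP signal under a set limit, fluorescence ratio 0.5 to 1.5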;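 further: 0% = enzyme with DMSO and 100% = no enzyme wells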
#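 System: Recombinant human SENP1 catalytic domain, His6-tagged | Incubation: Enzyme reaction for 50 min at room temperature, dark | Medium: Tris pH 8 with BME, BSA, NP40 and catalase | Also added: 25 nM SUMO1 FRET substrate | Compound: 10 µM single point, 0.5% DMSO | Measured by: FRET fluorescence in CFP and YFP emission channels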
# Beta2AR agonist = beta2AR agonists driving receptor internalization, primary screen, cell-based, FAP fluorogen, flow cytometry. Beta-2 adrenergic receptor (Homo sapiens), P07550. Am2.2-beta2AR cells. 340,000 compounds, 0.43% hits. response, % (concentration not given with the values);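 active means response above a set limit, near 3 SD of response in nonfluorescent compounds, cut at about 42% in these data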
# NadD inh = inhibitors of S. aureus NadD, primary screen, biochemical, colorimetric, uHTS; Nicotinate-nucleotide adenylyltransferase NadD (Staphylococcus aureus N315); purified NadD enzyme, colorimetric absorbance read-out; inhibition, % at 20 µM; 360,000 compounds, 0.78% hits; AID 602399, 2012; in the data active means inhibition above about 26%
# NadD inh conf = inhibitors of S. aureus NadD, confirmation, biochemical, colorimetric, single concentration. shares compounds with NadD inh. purified S. aureus NadD, colorimetric enzyme assay. inhibition, % at 20 µM. 2,000 compounds, 13% hits. AID 624309, 2012; in the data active means inhibition mostly above about 42%, no sharp cut-off; inactive means mostly below about 42%
# The depositor's hits bear a star; nt = no result given. This is a sample that favours compounds with a hit; in the whole collection about 2.5% have one here.
SMILES,GRK2 aptamer HTS,ABHD5-PLIN5 inh,SENP1 FRET inh,Beta2AR agonist,NadD inh,NadD inh conf
COc1ccc(-c2cc(CNc3nc(NC(C)C)nc4cc(-c5ccccc5)sc34)on2)cc1,nt,7,-9,nt,34*,21
COc1cc(C2c3c(c(C)c(C)oc3=O)Oc3c(C)c(C)oc(=O)c32)ccc1OS(=O)(=O)c1ccc(C)cc1,3,-1,-4,2,32*,2
CCN(CC)C(=O)c1sc2nc(-c3cccs3)cc(-c3ccc(Cl)cc3)c2c1N,4,-11,-17,-88,44*,-5
COc1ccc2nc3sc(C(=O)NCCCN4CCc5ccccc5C4)cc3cc2c1,0,10,-59,1,30*,9
COc1ccc(CCN2CC(C(=O)N(C)Cc3ccc(C)o3)CCC2=O)cc1 (stereo not drawn),1,8,-6,2,-6,nt
COc1cccc(Nc2ccccc2C(=O)O)c1,0,0,2,-1,-2,nt
COc1ccc(N2CCN(C(=O)CNC(=O)c3ccco3)CC2)cc1,1,-3,0,1,-4,nt
CCN(CC)C(=O)Cn1cc(S(=O)(=O)CC(=O)Nc2ccccc2F)c2ccccc21,4,1,1,12,-1,nt
COCCn1c(=O)[nH]c(=O)c2c1nc(-c1ccc(-c3ccc(Cl)cc3[N+](=O)[O-])o1)n2Cc1ccccc1,4,-5,-74,28,45*,13
Cc1ccc(S(=O)(=O)N2CCN(c3nn(C)c(=O)n(C)c3=O)CC2)cc1C,0,1,1,3,-1,nt
COc1cccc(N2[C@@H](CC(=O)O)c3cc(C(F)(F)F)ccc3S2(=O)=O)c1,2,11,-1,3,49*,52*
Cc1occc1C(=O)NCc1ccc2c(c1)OCO2,0,-3,-3,1,-1,nt
O=C(CC1c2ccccc2C=C(c2ccsc2)N1c1ccc(-c2cccnc2)cc1)C1CC1 (stereo not drawn),nt,-2,-14,nt,33*,12
CCOC(=O)c1cc(-c2ccccc2)sc1NC(=O)C(C)N1C(=O)NC(C)(c2ccc(Cl)cc2)C1=O (stereo not drawn),4,-7,-13,-10,30*,-8
CN(C)C(CNC(=O)c1cc(-c2ccco2)nc2ccccc12)c1ccccc1 (stereo not drawn),5,6,2,-6,59*,59*
CCOc1ccccc1NC(=S)N1C2CCC1CC(NC(=O)NC13CC4CC(CC(C4)C1)C3)C2 (stereo not drawn),3,-12,0,-10,6,nt
Cc1ccc(S(=O)(=O)c2cc3c(=O)n4ccccc4nc3n(Cc3ccco3)c2=N)cc1,4,17,-31,-6,43*,26
CCOc1ccc(-c2cc(C(=O)Nc3ccc4c(c3)OCCO4)c3ccccc3n2)cc1,0,-2,-1,5,33*,15
C=CCn1c(=NC(=O)c2sc3ccccc3c2Cl)sc2cc(S(N)(=O)=O)ccc21,0,2,-5,7,36*,0
CCCN1CCC(=O)N(CCO)CC1,0,-2,1,0,2,nt
N#Cc1ccc(-c2cccnc2)nc1SCc1ccc(Cl)c(Cl)c1,nt,4,-2,37,9,nt
Cc1csc(NC(=O)c2ccccc2)n1,0,1,1,-5,-3,nt
COCCn1c(=NC(=O)c2cc(-c3cccs3)nc3ccccc23)sc2cc(S(N)(=O)=O)ccc21,4,19,-35,40,52*,57*
CCSc1ncc(Cl)c(C(=O)Nc2ccc(S(=O)(=O)Nc3ncccn3)cc2)n1,1,1,1,-4,-5,nt
C#CCOCCOCCOCCNc1nc(N2CCN(C(=O)[C@H]([C@@H](C)CC)n3cc([C@@H](N)Cc4ccc(O)cc4)nn3)CC2)nc(N2CCN(C(=O)[C@H](Cc3cc4ccccc4[nH]3)n3cc([C@@H](N)CC(C)C)nn3)CC2)n1,1,22,-18,2,48*,36
SMILES,GRK2 aptamer HTS,ABHD5-PLIN5 inh,SENP1 FRET inh,Beta2AR agonist,NadD inh,NadD inh conf
Cc1cccc(-c2cnn(-c3cccc([N+](=O)[O-])c3)c2N)c1,0,-6,0,5,-6,nt
Cc1ccc2c(CC(=O)N3CCN(S(=O)(=O)c4ccccc4)CC3)coc2c1,nt,1,-3,0,1,nt
O=C(c1cnn2c(C(F)F)cc(-c3ccccc3)nc12)N1CCCCC1c1cccnc1 (stereo not drawn),0,1,-12,-7,0,nt
CCc1ccc(CN(C)C(=O)CC2C(=O)NCCN2Cc2ccoc2)cc1 (stereo not drawn),0,17,-5,-1,0,nt
COc1ccc(C(=O)NC2CCN(CC(=O)NCc3ccccc3F)CC2)cc1,0,-1,-2,-4,40*,3
O=C(Nc1nnc(-c2ccc3c(c2)CCCC3)o1)c1ccc(Cl)cc1Cl,1,-2,2,-1,36*,24
CCOC(=O)c1[nH]cnc1C(=O)N1CCN(C(=O)OC(C)(C)C)CC1,0,4,0,4,2,nt
COc1ccc(/C(O)=C2\C(=O)C(=O)N(c3cc(C)on3)C2c2ccccc2OC)cc1C (stereo not drawn),1,-9,0,2,14,nt
Cc1ccc(S(=O)(=O)c2nnn3c2nc(N2CCN(c4ccccn4)CC2)c2ccccc23)cc1C,5,7,3,5,40*,12
O=C(COc1ccc(/C=N/NC(=O)c2ccccc2O)cc1)Nc1ccc([N+](=O)[O-])cc1,0,-2,5,-3,40*,-2
O=C(CSC(=S)N1CCCC1)c1cc(Br)cc(Br)c1O,1,nt,nt,nt,nt,nt
Cc1ccc2cc(C#N)c(N3CCCC3)nc2c1C,3,-3,-95,10,34*,2
CCCCc1c(-c2ccccc2OC)ncn1CCc1ccc(Cl)cc1,nt,1,3,nt,5,nt
COc1ccc(-c2nnc(NC(=O)c3ccc(S(=O)(=O)N4CCc5ccccc5C4)cc3)o2)cc1,1,0,1,17,84*,14
COc1ccc(S(=O)(=O)N2CCN(C)CC2)cc1C(=O)Nc1ccccc1,0,3,0,-18,-7,nt
COc1ccc(C2NCCc3c2[nH]c2ccccc32)cc1CSc1nc2ccccc2s1 (stereo not drawn),0,17,-17,23,44*,11
Cc1ccc(S(=O)(=O)Nc2cccc(-c3ccc(N4CCCCCC4)nn3)c2)cc1C,3,6,-3,5,42*,36
